ChEMBL document CHEMBL4613294, “Inhibition of Nonessential Bacterial Targets: Discovery of a Novel Serine O-Acetyltransferase Inhibitor” (ACS Med Chem Lett, 2020)
Converted amounts (≈) assume the structure as drawn. The source made the active and inactive calls. The calls are words filed in the database; no cut-off is given here.

Key:
[1] = Inhibition of Salmonella typhimurium Serine acetyltransferase expressed in Escherichia coli Tuner(TM) BL21(DE3) cells using acetylCo-A and L-serine as substrate measured every 27 secs for 5 mins by DNTB reagent-based UV-Visible spectrophotometric method; set-up: species or system Salmonella enterica subsp. enterica serovar Typhimurium
Escherichia coli [2] = assay: Antibacterial activity against Escherichia coli ATCC 25922 incubated in LB 20% minimal medium lacking cysteine for 16 to 24 hrs by CLSI-based broth microdilution assay; format: functional
Escherichia coli [3] = assay: Antibacterial activity against Escherichia coli ATCC 25922 incubated in MHB medium for 16 to 24 hrs by CLSI-based broth microdilution assay; format: functional
[4] = tested on: Salmonella enterica subsp. enterica serovar Typhimurium; assay: Inhibition of Salmonella typhimurium Serine acetyltransferase expressed in Escherichia coli Tuner(TM) BL21(DE3) cells at 100 uM using acetylCo-A and L-serine as substrate measured every 27 secs for 5 mins by DNTB reagent-based UV-Visible spectrophotometric method relative to control
Summary of the method: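 Recombinant StSAT activity followed indirectly with Ellman's reagent: CoASH released from acetyl-CoA plus L-Ser gives TNB, read by absorbance at pH above 7 (ε 14 000 M–1 cm–1) in 96-well format. Compounds at 100 μM, kinetic reads at 27 s intervals, % inhibition taken at 180 s endpoint. Hits at ≥40% retested at 100 μM.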

[5] = tested on: Salmonella enterica subsp. enterica serovar Typhimurium; assay: Inhibition of Salmonella typhimurium Serine acetyltransferase expressed in Escherichia coli Tuner(TM) BL21(DE3) cells at 50 to 200 uM using acetylCo-A and L-serine as substrate measured every 27 secs for 5 mins by DNTB reagent-based UV-Visible spectrophotometric method
[6] = Solubility of compound at 200 uM; format: physicochemical
Staphylococcus aureus = assay: Antibacterial activity against methicillin-resistant Staphylococcus aureus ATCC 33591 after 12 hrs by resazurin dye based assay; format: functional; conditions: ATCC 33591, 12 h

Row | Structure (SMILES) | IC50 [1] [µM] | MIC (Escherichia coli [2]) [µg/mL] | MIC (Escherichia coli [3]) [µg/mL] | solubility [6] | inhibition [4] [%] | inhibition [5] | MIC (Staphylococcus aureus) [µg/mL]
1 | COc1ccc(-c2cc(C(=O)NCc3ccccc3)n[nH]2)cc1S(N)(=O)=O | 52.8 | > 128 | > 128 |  | 79 |  | 
2 | COc1cccc(NC(=O)c2cc(-c3ccc(OC)c(S(N)(=O)=O)c3)[nH]n2)c1 | 13.6 | > 128 | > 128 |  | 75 |  | 
3 | O=C(Nc1ncc([N+](=O)[O-])s1)c1csnn1 | 48.6 | 64 (≈ 249 µM) | > 128 |  | 68 |  | 
4 | CC1=C2[C@@H](OC1=O)C(=O)[C@@H]1[C@@](O)(CCC3C(C)(C)CCC[C@]31C)[C@H]2O (some centres not stated) |  |  |  |  |  |  | 12.5 (≈ 35.9 µM)
5 | CC1(C)CCC[C@]2(C)C1CC[C@]1(O)[C@H](O)C3=C(CO)C(=O)OC3=C[C@H]12 (some centres not stated) |  |  |  |  |  |  | 25 (≈ 71.7 µM)

The next lines start with results.

Row | IC50 [1] [µM] | MIC (Escherichia coli [2]) [µg/mL] | MIC (Escherichia coli [3]) [µg/mL] | solubility [6] | Structure (SMILES) | inhibition [4] [%] | inhibition [5] | MIC (Staphylococcus aureus) [µg/mL]
6 | 84.1 | > 128 | > 128 |  | C=CCSc1nc2c(c(=O)[nH]1)C(c1ccc(OCC(N)=O)cc1)CC(=O)N2 (configuration not stated) | 57 |  | 
7 |  | > 128 | > 128 | Insoluble | COc1cc(NC(=O)c2cc(-c3ccc(OC)c(S(N)(=O)=O)c3)[nH]n2)cc(OC)c1 | 52 | Active | 
8 | 47.8 | > 128 | > 128 |  | Cc1snnc1C(=O)Nc1ncc([N+](=O)[O-])s1 | 72 |  | 
